Here are results for 8 compounds from ChEMBL document CHEMBL3351552, “Structure-activity profiles of novel 6-substituted pyrrolo[2,3-d]pyrimidine thienoyl antifolates with modified amino acids for cellular uptake by folate receptors α and β and the proton-coupled folate transporter” (J Med Chem, 2014).

The test system of test [1] is KB. As to the kind of experiment: Cytotoxicity against human KB cells assessed as cell growth inhibition incubated up to 96 hrs in presence of 200 nM folic acid by Celltiter-blue cell viability assay. It counts as functional, cell-based. The method in brief:
(§1)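 Cells plated at ~2500–5000/well in folate-free RPMI with 10% dialyzed FBS, antibiotics, 2 nM LCV and 2 mM L-glutamine, exposed to a range of drug concentrations. RT16 were pre-cultured 3 days in folate-free RPMI. FR dependence was tested in parallel wells containing 200 nM folic acid. Incubation up to 96 h, CellTiter-Blue fluorescence read-out. IC50 taken versus untreated cells.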
(In general: Resazurin is reduced to fluorescent resorufin, in cell work by metabolically active cells.)

Test [2] deals with Folate receptor alpha (Homo sapiens) (UniProt P15328). As to the kind of experiment: Inhibition of [3H]folic acid binding to FRalpha (unknown origin) expressed in Chinese hamster RT16 cells. It is filed as cell-based. The procedure, abridged:
(§2)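 RT16 (FRα) or D4 (FRβ) CHO cells (~5 × 10^6) were stripped of bound folate with pH 3.5 acetate/saline, then washed in ice-cold HEPES-buffered saline pH 7.4. Cells were incubated 15 min at 0 °C with 50 nM [3H]folic acid (0.5 Ci/mmol) plus 0–1000 nM unlabeled competitor. Cells were rinsed cold, NaOH-solubilized, and counts normalized to protein. […] Mean ± SE, n=3.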

For test [3], the target named is Folate receptor beta (Homo sapiens) (UniProt P14207). As to the kind of experiment: Inhibition of [3H]folic acid binding to FRbeta (unknown origin) expressed in Chinese hamster D4 cells. It is filed as cell-based. The method in brief: as §2
Test [4] has as its system KB. The test is described as follows: Cytotoxicity against human KB cells assessed as cell growth inhibition incubated up to 96 hrs in presence of 60 uM adenosine by Celltiter-blue cell viability assay. It counts as functional, cell-based. The procedure, abridged:
(§3)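 KB cells grown in complete folate-free RPMI 1640 with 2 nM LCV over a range of drug concentrations, with added thymidine (10 μM), adenosine (60 μM) or AICA (320 μM) as protecting agents. After up to 96 h, density measured by CellTiter-Blue fluorescence and normalized to drug-free cells. Experiments run in triplicate.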

Test [5] addresses T1, Proton-coupled folate transporter (Homo sapiens) (UniProt Q96NT5).
T1 sequence (whole entry): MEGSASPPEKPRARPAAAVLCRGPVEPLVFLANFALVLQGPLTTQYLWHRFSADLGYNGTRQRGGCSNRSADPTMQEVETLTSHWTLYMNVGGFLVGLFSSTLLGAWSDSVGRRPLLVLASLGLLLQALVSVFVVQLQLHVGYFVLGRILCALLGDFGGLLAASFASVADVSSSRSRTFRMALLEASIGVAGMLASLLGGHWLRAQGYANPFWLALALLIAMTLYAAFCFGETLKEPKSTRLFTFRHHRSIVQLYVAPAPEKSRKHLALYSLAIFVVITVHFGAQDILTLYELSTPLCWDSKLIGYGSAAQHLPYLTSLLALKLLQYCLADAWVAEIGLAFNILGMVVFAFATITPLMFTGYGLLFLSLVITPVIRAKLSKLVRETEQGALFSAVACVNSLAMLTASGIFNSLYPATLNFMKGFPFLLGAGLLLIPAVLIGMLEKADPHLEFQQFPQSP
The test is described as follows: Inhibition of PCFT (unknown origin) expressed in Chinese hamster R2/PCFT4 cells assessed as reduction in PCFT-mediated [3H]MTX transport at 10 uM at pH 5.5 and 37 degC incubated for 5 mins. It is filed as cell-based. The method in brief:
(§4)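 Uptake was quenched with ice-cold DPBS, cells washed and solubilized in 0.5 N NaOH. Radioactivity was expressed per mg protein and normalized to untreated controls. Mean ± SE of three experiments.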

The target in test [6] is T1, Proton-coupled folate transporter (Homo sapiens). As to the kind of experiment: Inhibition of PCFT (unknown origin) expressed in Chinese hamster R2/PCFT4 cells assessed as reduction in PCFT-mediated [3H]MTX transport at 10 uM at pH 6.8 and 37 degC incubated for 5 mins. It counts as cell-based. The procedure, abridged: as §4
Test [7] has the same target. As to the kind of experiment: Inhibition of PCFT (unknown origin) expressed in Chinese hamster R2/PCFT4 cells assessed as reduction in PCFT-mediated [3H]MTX transport at 1 uM at pH 5.5 and 37 degC incubated for 5 mins. It counts as cell-based. The procedure, abridged: as §4
For test [8] the target is unchanged. The test is described as follows: Inhibition of PCFT (unknown origin) expressed in Chinese hamster R2/PCFT4 cells assessed as reduction in PCFT-mediated [3H]MTX transport at 1 uM at pH 6.8 and 37 degC incubated for 5 mins. It counts as cell-based. The method in brief:
as §4

The subject of test [9] is KB. As to the kind of experiment: Cytotoxicity against human KB cells assessed as cell growth inhibition incubated up to 96 hrs in presence of 10 uM thymidine by Celltiter-blue cell viability assay. It is filed as functional, cell-based. The method in brief: as §3
In test [10] the test system is KB. As to the kind of experiment: Cytotoxicity against human KB cells assessed as cell growth inhibition incubated up to 96 hrs in presence of 320 uM AICA by Celltiter-blue cell viability assay. It is filed as functional, cell-based. The procedure, abridged:
as §3

Test [11] addresses T2, Proton-coupled folate transporter (Homo sapiens, UniProt Q96NT5).
T2 sequence (Q96NT5 whole entry): T1 sequence (whole entry)
As to the kind of experiment: Inhibition of PCFT (unknown origin) expressed in Chinese hamster R2/PCFT4 cells assessed as reduction in PCFT-mediated [3H]MTX transport at pH 5.5 and 37 degC incubated for 5 mins. It is filed as cell-based.

Test [12] has as its system R2. The test is described as follows: Cytotoxicity against Chinese hamster R2 cells assessed as cell growth inhibition incubated up to 96 hrs by Celltiter-blue cell viability assay. It counts as cell-based. The note with it: Cricetulus griseus, R2, 96 h.
Test [13] deals with R2. As to the kind of experiment: Cytotoxicity against Chinese hamster R2 cells expressing empty vector assessed as cell growth inhibition incubated up to 96 hrs by Celltiter-blue cell viability assay. It counts as cell-based, Cricetulus griseus. The note with it: R2, 96 h.
The subject of test [14] is KB. The test is described as follows: Cytotoxicity against human KB cells assessed as cell growth inhibition incubated up to 96 hrs by Celltiter-blue cell viability assay. It counts as functional, cell-based. The procedure, abridged:
as §1

One may read the IC50 as the concentration needed to halve the response being measured. The inhibition is the relative decrease from the control value, in per cent. A word on the Ki: it is the dissociation constant of the complex between target and ligand, obtained from inhibition or displacement.

Active and inactive are the calls of the source. No cut-off for these calls is given here.

Sequence of Folate receptor alpha (Homo sapiens) (P15328 25-234 limits assumed): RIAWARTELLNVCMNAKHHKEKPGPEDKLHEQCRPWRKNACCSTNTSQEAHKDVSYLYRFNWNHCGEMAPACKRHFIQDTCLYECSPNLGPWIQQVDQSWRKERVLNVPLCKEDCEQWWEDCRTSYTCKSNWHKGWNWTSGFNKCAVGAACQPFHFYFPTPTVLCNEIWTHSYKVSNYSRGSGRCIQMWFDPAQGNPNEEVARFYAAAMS
Sequence of Folate receptor beta (Homo sapiens) (P14207 17-230 limits assumed): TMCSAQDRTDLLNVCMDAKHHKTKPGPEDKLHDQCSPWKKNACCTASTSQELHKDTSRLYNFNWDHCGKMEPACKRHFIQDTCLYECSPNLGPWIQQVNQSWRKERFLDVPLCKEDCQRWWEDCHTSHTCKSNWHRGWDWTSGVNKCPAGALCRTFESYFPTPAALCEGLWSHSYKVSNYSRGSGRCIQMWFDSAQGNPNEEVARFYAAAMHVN

Regarding `Nc1nc2[nH]c(CCCc3ccc(C(=O)N[C@@H](CCC(=O)O)C(=O)O)s3)cc2c(=O)[nH]1`, the IC50 with KB [1] is greater than 1000 nM. Also, the inhibition result in test [2] and in test [3] was “Active” in each case. Besides, the “growth inhibition (GI)” value with KB [4] and in the test with KB [10] was “inactive” throughout. The inhibition was found to be 95% in [5], 70% in [6], 80% in test [7] and 20% in test [8]. Further, in the test with KB [9], the “growth inhibition (GI)” value is “Active”.
As to `CCC[C@H](NC(=O)c1ccc(CCCc2cc3c(=O)[nH]c(N)nc3[nH]2)s1)C(=O)O`, the IC50 in the test with KB [1], in the test on R2 [12], in the test on R2 [13] and with KB [14] was greater than 1000 nM each time. The inhibition result in [2] and in [3] was “Active” throughout. For the same compound, the results for the inhibition in test [5], in test [6] and in test [7] were 70%, 30% and 25%, respectively. Besides, the Ki in test [11] was 2900 nM.
For the compound `Nc1nc(=O)c2nc(CNc3ccc(C(=O)N[C@@H](CCC(=O)O)C(=O)O)cc3)cnc2[nH]1`, the inhibition result in test [2] and in [3] was “Active” throughout.
Consider `CN(Cc1cnc2nc(N)nc(N)c2n1)c1ccc(C(=O)N[C@@H](CCC(=O)O)C(=O)O)cc1` [METHOTREXATE], for which the inhibition entry in test [2] and in test [3] was “inactive” throughout. In addition, the IC50 in the test with R2 [13] was greater than 1000 nM.
In the case of `Nc1nc2[nH]c(CCCc3ccc(C(=O)N[C@@H](CCCC(=O)O)C(=O)O)s3)cc2c(=O)[nH]1`, the IC50 with KB [1] is greater than 1000 nM; in the test with R2 [12], greater than 1000 nM; in the test on R2 [13], greater than 1000 nM; in the test with KB [14], 9 nM. In addition, the inhibition entry in [2] and in test [3] was “Active” in each case. For the same compound, the “growth inhibition (GI)” value in the test on KB [4] and with KB [10] was “inactive” in each case. The inhibition in test [5] was 75%; in test [6], 30%; in test [7] it was 10%. Also, in test [11], the Ki came to 1600 nM. Moreover, the “growth inhibition (GI)” value in the test on KB [9] was “Active”.
Turning to `Nc1nc2[nH]c(CCCc3ccc(C(=O)NCCCC(=O)O)s3)cc2c(=O)[nH]1`, the IC50 with KB [1], with R2 [12], in the test with R2 [13] and in the test on KB [14] was greater than 1000 nM each time. Also, the inhibition result in test [2] and in [3] was “Active” in each case.
For `Nc1nc2[nH]c(CCCc3ccc(C(=O)N[C@@H](CC(=O)O)C(=O)O)s3)cc2c(=O)[nH]1`, the IC50 in the test with KB [1], in the test on R2 [12], in the test with R2 [13] and in the test with KB [14] was greater than 1000 nM throughout. Further, the inhibition result in test [2] and in [3] was “Active” each time.
For `Nc1nc2[nH]c(CCCc3ccc(C(=O)O)s3)cc2c(=O)[nH]1`, the half-maximal inhibitory concentration (IC50) with KB [1], with R2 [12], in the test on R2 [13] and in the test on KB [14] was greater than 1000 nM in each case. In addition, the inhibition entry in test [2] and in test [3] was “Active” each time.
